Active and inactive are the calls of the source. No cut-off for these calls is given here.
Key:
U2OS [1] = assay: Induction of cell cycle arrest in human U2OS cells assessed as percentage of cells at G0/G1 phase, cells were released from mimosine block prior to compound addition at 10 uM after 38 hrs by flow cytometry analysis (reference value: 39.6%); format: functional
U2OS [2] = assay: Induction of cell cycle arrest in human U2OS cells expressing pRb negative assessed as percentage of cells at S phase at 10 uM after 24 hrs by flow cytometry analysis (reference value: 30.3%); format: functional
U2OS [3] = assay: Induction of cell cycle arrest in human U2OS cells assessed as percentage of cells at SubG1 phase, cells were released from mimosine block prior to compound addition at 10 uM after 38 hrs by flow cytometry analysis (reference value: 5%); format: functional
[4] = Inhibition of GST-tagged human v-abl expressed in baculovirus infected Sf9 cells using tyrosine-containing peptide substrate in presence of ATP
U2OS [5] = assay: Induction of cell cycle arrest in human U2OS cells assessed as percentage of cells at S phase, cells were released from mimosine block prior to compound addition at 10 uM after 38 hrs by flow cytometry analysis (reference value: […]%); format: functional
U2OS [6] = assay: Induction of cell cycle arrest in human U2OS cells assessed as percentage of cells at S phase, cells were released from quinidine block prior to compound addition at 10 uM after 24 hrs by flow cytometry analysis (reference value: 21.39%); format: functional
Insulin receptor = Insulin receptor (Homo sapiens, UniProt P06213); assay: Inhibition of GST-tagged human Insulin receptor expressed in baculovirus infected Sf9 cells using tyrosine-containing peptide substrate in presence of ATP
Chain of Insulin receptor (P06213 28-758 limits assumed): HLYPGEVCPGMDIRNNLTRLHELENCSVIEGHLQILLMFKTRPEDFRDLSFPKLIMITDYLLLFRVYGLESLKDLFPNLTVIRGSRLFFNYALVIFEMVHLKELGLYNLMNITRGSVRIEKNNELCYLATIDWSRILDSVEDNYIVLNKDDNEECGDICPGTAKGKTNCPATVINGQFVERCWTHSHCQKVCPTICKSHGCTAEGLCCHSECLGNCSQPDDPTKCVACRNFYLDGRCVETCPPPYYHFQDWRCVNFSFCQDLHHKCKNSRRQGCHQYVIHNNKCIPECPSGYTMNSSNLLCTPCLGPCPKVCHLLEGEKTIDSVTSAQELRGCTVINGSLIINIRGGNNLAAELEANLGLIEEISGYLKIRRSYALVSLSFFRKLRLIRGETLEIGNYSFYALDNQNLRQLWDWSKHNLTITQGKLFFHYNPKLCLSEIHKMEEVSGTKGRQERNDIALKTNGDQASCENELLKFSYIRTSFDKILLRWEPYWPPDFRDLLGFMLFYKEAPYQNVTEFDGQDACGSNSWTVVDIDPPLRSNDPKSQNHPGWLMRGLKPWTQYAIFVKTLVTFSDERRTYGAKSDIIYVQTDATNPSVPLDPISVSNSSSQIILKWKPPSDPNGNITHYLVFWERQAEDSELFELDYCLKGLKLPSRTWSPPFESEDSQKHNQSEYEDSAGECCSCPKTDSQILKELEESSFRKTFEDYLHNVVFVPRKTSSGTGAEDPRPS
Chain of Insulin receptor (P06213 763-1382 limits assumed): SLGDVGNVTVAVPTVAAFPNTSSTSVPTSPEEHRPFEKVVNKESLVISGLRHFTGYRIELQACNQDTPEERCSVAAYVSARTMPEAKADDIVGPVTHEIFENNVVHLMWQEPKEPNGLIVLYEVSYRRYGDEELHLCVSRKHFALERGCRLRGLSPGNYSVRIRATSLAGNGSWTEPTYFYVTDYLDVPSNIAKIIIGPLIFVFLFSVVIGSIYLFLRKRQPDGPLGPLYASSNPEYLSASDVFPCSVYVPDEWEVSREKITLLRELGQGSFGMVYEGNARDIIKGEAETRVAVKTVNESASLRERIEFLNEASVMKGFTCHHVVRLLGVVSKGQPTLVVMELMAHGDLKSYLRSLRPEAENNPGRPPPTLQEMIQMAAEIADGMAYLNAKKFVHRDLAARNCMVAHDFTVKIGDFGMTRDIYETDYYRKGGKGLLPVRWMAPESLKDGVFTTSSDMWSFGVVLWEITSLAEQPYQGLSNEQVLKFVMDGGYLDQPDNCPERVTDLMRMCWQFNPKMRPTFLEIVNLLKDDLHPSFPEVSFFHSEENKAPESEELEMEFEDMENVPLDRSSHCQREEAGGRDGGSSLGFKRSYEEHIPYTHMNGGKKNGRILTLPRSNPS

NIH3T3 [7] = assay: Induction of cell cycle arrest in mouse NIH3T3 cells expressing pRb assessed as percentage of cells at G0/G1 phase at 5 uM after 24 hrs by flow cytometry analysis (reference value: 44.7%); format: functional
NIH3T3 [8] = assay: Induction of cell cycle arrest in mouse NIH3T3 cells expressing pRb-negative assessed as percentage of cells at G0/G1 phase at 5 uM after 24 hrs by flow cytometry analysis (reference value: 43.5%); format: functional
U2OS [9] = assay: Induction of cell cycle arrest in human U2OS cells expressing pRb negative assessed as percentage of cells at G0/G1 phase at 5 uM after 24 hrs by flow cytometry analysis (reference value: 42.5%); format: functional
HCT-116 [10] = assay: Antitumor activity against human HCT-116 cells xenografted in nude mouse assessed as decrease tumor growth at 30 mg/kg, ip administered every 12 hrs measured after 29 days; format: functional, organism-based
How it was run: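 Female BALB/c nu/nu mice (19–21 g), 8 per group, injected s.c. with 0.1 mL HCT116 suspension (1 × 10^7 viable cells/mL in Hanks' buffer). Treatment started at about 100 mm3 (day 20). Dosing i.p. in 5% DMSO/0.05% Tween 80/95% saline at 10 mL/kg for 29 days; vehicle controls. Caliper volumes taken blinded every 2–4 days as length × width² × π/6. Dunnett ANOVA; growth rate compared as log-volume slopes.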

HCT-116 [11] = assay: Induction of cell cycle arrest in human HCT-116 cells assessed as number of cells at G0/G1 phase at 10 uM after 24 hrs in presence of 10% serum by flow cytometry analysis (reference value: 49.5%); format: functional
How it was run: (§1)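 HCT116 cells in McCoy's 5A were serum-starved 72 h in 0.1% serum, then released for 24 h into 10% serum with or without compound. They were fixed in 70% ethanol, RNase-treated (3 mg/mL, 30 min, 37 °C) and stained with 50 μg/mL propidium iodide. Flow cytometry on FL-2 area with doublet gating gave the percentages in sub-G1, G0/G1, S and G2/M.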

U2OS [12] = assay: Induction of cell cycle arrest in human U2OS cells expressing pRb assessed as percentage of cells at S phase at 10 uM after 24 hrs by flow cytometry analysis (reference value: 19.9%); format: functional
MRC5 [13] = assay: Induction of cell cycle arrest in human MRC5 cells assessed as number of cells at SubG1 phase at 10 uM after 24 hrs in presence of 10% serum by flow cytometry analysis (reference value: 4.9%); format: functional
[14] = target: Cyclin-dependent kinase 5/CDK5 activator 1 (Homo sapiens, UniProt Q00535); assay: Inhibition of GST-tagged human CDK5/p35 expressed in baculovirus infected Sf9 cells using retinoblastoma protein in presence of ATP
Chain of Cyclin-dependent kinase 5/CDK5 activator 1 (Q00535 whole entry, the tested form may be a part): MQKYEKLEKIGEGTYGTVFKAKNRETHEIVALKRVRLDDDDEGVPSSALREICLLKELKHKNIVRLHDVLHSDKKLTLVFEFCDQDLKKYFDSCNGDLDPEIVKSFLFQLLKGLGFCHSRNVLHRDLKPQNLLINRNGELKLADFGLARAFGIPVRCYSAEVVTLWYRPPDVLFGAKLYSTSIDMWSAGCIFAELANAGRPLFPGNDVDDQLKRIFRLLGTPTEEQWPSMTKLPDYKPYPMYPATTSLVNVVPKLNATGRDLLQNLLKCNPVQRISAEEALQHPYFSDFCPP
Chain of Cyclin-dependent kinase 5/CDK5 activator 1 (Q15078 whole entry, further chain, the tested form may be a part): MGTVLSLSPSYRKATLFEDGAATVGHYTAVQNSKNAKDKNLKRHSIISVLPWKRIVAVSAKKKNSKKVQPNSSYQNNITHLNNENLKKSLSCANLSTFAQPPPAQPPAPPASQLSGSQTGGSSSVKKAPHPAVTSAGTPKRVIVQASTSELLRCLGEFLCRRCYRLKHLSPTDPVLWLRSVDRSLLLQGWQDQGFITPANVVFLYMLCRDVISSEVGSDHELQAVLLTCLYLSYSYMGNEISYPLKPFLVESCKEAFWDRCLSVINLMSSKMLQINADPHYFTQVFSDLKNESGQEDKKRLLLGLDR
How it was run: (§2)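 Cdk holoenzymes (Cdk with GST-cyclin or activator), expressed in Sf9 insect cells and purified on glutathione-Sepharose, were combined 1:1. Radiometric reactions used [33P]ATP with GST-pRb(152), the C-terminal 152-residue pRb fragment, as substrate. Label was quantified by phosphorimager. Ten inhibitor concentrations from 0 to 100 μM were run in duplicate across three independent experiments. IC50 came from plotting percent incorporation relative to the no-inhibitor reaction against concentration.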

NIH3T3 [15] = assay: Induction of cell cycle arrest in mouse NIH3T3 cells expressing pRb assessed as percentage of cells at S phase at 5 uM after 24 hrs by flow cytometry analysis (reference value: 12.2%); format: functional
HCT-116 [16] = assay: Induction of cell cycle arrest in human HCT-116 cells assessed as number of cells at S phase at 10 uM after 24 hrs in presence of 10% serum by flow cytometry analysis (reference value: 36.3%); format: functional; how it was run: as §1
U2OS [17] = assay: Induction of cell cycle arrest in human U2OS cells assessed as percentage of cells at S phase, cells were released from mimosine block prior to compound addition at 5 uM after 38 hrs by flow cytometry analysis (reference value: […]%); format: functional
U2OS [18] = assay: Induction of apoptosis in human U2OS cells assessed as number of apoptotic cells at 5 uM after 48 hrs by TUNEL staining based fluorescence analysis (reference value: 0.61%); format: functional
HCT-116 [19] = assay: Induction of cell cycle arrest in human HCT-116 cells assessed as number of cells at SubG1 phase at 10 uM after 24 hrs in presence of 10% serum by flow cytometry analysis (reference value: 1.1%); format: functional; how it was run: as §1
CDK6/cyclin D2 = CDK6/cyclin D2 (Homo sapiens, UniProt P30279+Q00534); assay: Inhibition of GST-tagged human CDK6/Cyclin D2 expressed in baculovirus infected Sf9 cells using retinoblastoma protein in presence of ATP; how it was run: as §2
Chain of CDK6/cyclin D2 (Q00534 whole entry): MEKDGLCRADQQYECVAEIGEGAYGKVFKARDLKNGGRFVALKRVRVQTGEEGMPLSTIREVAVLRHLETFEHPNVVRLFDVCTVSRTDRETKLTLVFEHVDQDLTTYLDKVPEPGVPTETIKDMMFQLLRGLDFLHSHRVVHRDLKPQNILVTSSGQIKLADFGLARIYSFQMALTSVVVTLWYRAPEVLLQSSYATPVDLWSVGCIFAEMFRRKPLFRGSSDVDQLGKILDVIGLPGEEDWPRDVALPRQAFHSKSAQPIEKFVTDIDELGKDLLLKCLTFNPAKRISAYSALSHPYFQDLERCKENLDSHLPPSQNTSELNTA
Chain of CDK6/cyclin D2 (P30279 whole entry): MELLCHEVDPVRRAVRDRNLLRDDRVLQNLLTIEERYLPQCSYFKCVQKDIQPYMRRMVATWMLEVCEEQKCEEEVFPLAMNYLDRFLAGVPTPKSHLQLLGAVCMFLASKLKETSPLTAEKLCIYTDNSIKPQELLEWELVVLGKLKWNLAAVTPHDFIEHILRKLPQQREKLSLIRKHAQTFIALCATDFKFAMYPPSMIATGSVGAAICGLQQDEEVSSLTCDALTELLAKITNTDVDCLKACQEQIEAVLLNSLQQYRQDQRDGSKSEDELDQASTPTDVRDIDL

MRC5 [20] = assay: Induction of cell cycle arrest in human MRC5 cells assessed as number of cells at G2/M phase at 5 uM after 24 hrs in presence of 10% serum by flow cytometry analysis (reference value: 14.9%); format: functional
NIH3T3 [21] = assay: Induction of cell cycle arrest in mouse NIH3T3 cells expressing pRb assessed as percentage of cells at S phase at 10 uM after 24 hrs by flow cytometry analysis (reference value: 12.2%); format: functional
U2OS [22] = assay: Induction of cell cycle arrest in human U2OS cells expressing pRb assessed as percentage of cells at G0/G1 phase at 10 uM after 24 hrs by flow cytometry analysis (reference value: 49.8%); format: functional
MRC5 [23] = assay: Induction of cell cycle arrest in human MRC5 cells assessed as number of cells at G0/G1 phase at 10 uM after 24 hrs in presence of 10% serum by flow cytometry analysis (reference value: 64.1%); format: functional

CCNc1cc(N[C@H]2CC[C@H](O)CC2)nc(Nc2ccc3c(ccn3Cc3ccccc3)c2)n1
Activity (U2OS [1]): 14.3% | Activity (U2OS [2]): 25.1% | Activity (U2OS [3]): 56% | IC50 [4]: > 10 µM | Activity (U2OS [5]): 15.8% | Activity (U2OS [6]): 7.6% | IC50 (Insulin receptor): > 10 µM | Activity (NIH3T3 [7]): 92.3% | Activity (NIH3T3 [8]): 49.8% | Activity (U2OS [9]): 44.8% | Activity (HCT-116 [10]): Active | Activity (HCT-116 [11]): 60.3% | Activity (U2OS [12]): 3.6% | Activity (MRC5 [13]): 8.3% | IC50 [14]: 25 µM | Activity (NIH3T3 [15]): 3.2% | Activity (HCT-116 [16]): 22.6% | Activity (U2OS [17]): 20.6% | Activity (U2OS [18]): 1% | Activity (HCT-116 [19]): 4.1% | IC50 (CDK6/cyclin D2): > 50 µM | Activity (MRC5 [20]): 4.4% | Activity (NIH3T3 [21]): 3.1% | Activity (U2OS [22]): 82.9% | Activity (MRC5 [23]): 84.8%

— ChEMBL document CHEMBL5661964, “Selective in vivo and in vitro effects of a small molecule inhibitor of cyclin-dependent kinase 4” (J Natl Cancer Inst, 2001)
